Data set [1] has as its target Potassium-transporting ATPase (Oryctolagus cuniculus). The experiment in a line: In vitro evaluation for the inhibition of H+/K+ ATPase at pH < 3 in the gastric glands of isolated rabbit stomach.
Data set [2] addresses Sodium/potassium-transporting ATPase. Put plainly: In vitro evaluation for its ability to inhibit the Na+/K+ ATPase at pH 7.4. Format: protein-complex assay, Canis lupus familiaris. Put shortly:
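Dog kidney (Na+,K+)-ATPase (20 μg) incubated in 50 mmol/L HEPES pH 7.4 containing (mmol/L) 140 NaCl, 10 KCl, 3 ATP-Mg and 0.5 EDTA, with inhibitor at 0–300 μmol/L.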

Data set [3] can be described thus: t1/2 (pH 3). Format: ADME.
Data set [4] can be described thus: Half life at pH 7.4. Format: ADME. The note with it: buffer.
A short description of data set [5]: t1/2 (pH 5). Format: ADME.
The nature of data set [6]: pKa value (imidazole). The data set is classed as physicochemical. Put shortly:
(§1)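 Measured spectrophotometrically at ambient temperature (25 °C).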

Data set [7] can be described thus: pKa value (pyridine). The data set is classed as physicochemical. The essentials: as §1
A short description of data set [8]: Half life at pH 7.4; Insoluble to measure. Format: ADME. The note with it: buffer.
The nature of data set [9]: Half life at pH 5; Insoluble to measure. The note with it: buffer. The data set is classed as ADME.
Data set [10] in a line: Half life at pH 3; Insoluble to measure. Format: ADME. To be noted: buffer.

The text below walks through data of ChEMBL document CHEMBL1125404 (J Med Chem, 1992).

The term IC50 denotes the concentration needed to halve the response being measured. By half-life is commonly meant the time in which the quantity being followed falls by half. Low values mean rapid decline, high ones slow decline. As for `COc1ccnc(C[S+]([O-])c2nc3cc(OC(F)F)ccc3[nH]2)c1` (stereo unspecified), in data set [1], half-maximal inhibition (IC50) required 1580 nM. For the same compound, the “-Log IC50” value in data set [2] is recorded as 4.3. In addition, the half-life is 10 min in [3], 2.12 days in data set [4] and 48 min in data set [5].
Take `COc1cnc(C[S+]([O-])c2nc3cc(OC(F)(F)C(F)F)ccc3[nH]2)c(C)c1OC` (stereo unspecified): in [1], the midpoint of inhibition, the IC50, lay at 7940 nM. In data set [2], the “-Log IC50” value is on record as 4.2. Besides, the half-life in data set [3] was 20 min; in [4], 1.79 days; in data set [5] it was 408 min.
The compound `COc1cnc(C[S+]([O-])c2nc3cc(OC(F)(F)C(F)F)ccc3[nH]2)cc1OC` (stereo unspecified) gave an IC50 in [1] of 20000 nM. Moreover, the “-Log IC50” value in [2] was under 3. Also, the figures for the half-life in [3], in data set [4] and in data set [5] were 19 min, 5.83 days and 174 min, respectively.
The term pKa denotes the pH at which an ionisable group is half protonated. Low readings indicate a stronger acid or weaker base, high ones a weaker acid or stronger base. As for `COc1cc(C[S+]([O-])c2nc3cc(OC(F)(F)C(F)F)ccc3[nH]2)ncc1C` (stereo unspecified), in data set [1], 1260 nM corresponded to half-maximal inhibition (IC50). The “-Log IC50” value in [2] was found to be 5.5. Besides, the figures for the half-life in data set [3], in data set [4] and in data set [5] were 6 min, 0.75 days and 12 min, respectively. The pKa in data set [6] amounted to 8; in [7], 4.95.
In data set [1], `COc1ccnc(C[S+]([O-])c2nc3cc(OCC(F)(F)F)ccc3[nH]2)c1OC` (stereo unspecified) showed an IC50 of 1000 nM. The “-Log IC50” value in data set [2] was 3.5. Also, the half-life is 11 min in data set [3], over 8.33 days in data set [4] and 456 min in [5]. For the same compound, the pKa in data set [6] came out at 8.52; in [7], 3.9.
Turning to `COc1ccnc(C[S+]([O-])c2nc3cc(F)c(OC(F)F)cc3[nH]2)c1C` (stereo unspecified), the 50% inhibitory concentration (IC50) in data set [1] is 3160 nM. Further, in data set [2], the “-Log IC50” value amounted to 4.7. Further, the values for the half-life in data set [3], in [4] and in data set [5] were 8 min, 0.167 days and 30 min, respectively.
For `COc1ccnc(C[S+]([O-])c2nc3cc(OC(F)(F)C(F)F)ccc3[nH]2)c1` (stereo unspecified), half-maximal inhibition in [1] (IC50) was put at 1260 nM. Moreover, the “-Log IC50” value in data set [2] is 4.4. The half-life in data set [3] is 10 min; in data set [4], 2.62 days; in [5] it was 48 min. For the same compound, the pKa in data set [6] was determined as 7.91; in [7], 4.25.
Compound `COc1cc2[nH]c([S+]([O-])Cc3nccc(OC)c3C)nc2cc1OC(F)F` (stereo unspecified) showed a 50% inhibitory concentration (IC50) in [1] of 1580 nM. In data set [2], the “-Log IC50” value is reported as 5. For the same compound, the half-life in [3] was 6 min; in data set [4], 0.458 days; in data set [5], 12 min. In addition, the pKa was found to be 8.31 in data set [6] and 4.96 in [7].
`COc1cnc(C[S+]([O-])c2nc3cc(OC(F)F)ccc3[nH]2)c(C)c1OC` (stereo unspecified) showed a concentration for half-maximal inhibition (IC50) in data set [1] of 2510 nM. The “-Log IC50” value in [2] is given as 4.6. For the same compound, the half-life in data set [3] is 12 min; in [4], 2.5 days; in data set [5], 222 min. The pKa in [6] worked out at 8.35; in data set [7] it was 3.73.
For `COc1ccnc(C[S+]([O-])c2nc3cc(OC(F)F)ccc3[nH]2)c1C` (stereo unspecified), in [1], the midpoint of inhibition, the IC50, lay at 631 nM. Moreover, in data set [2], the “-Log IC50” value is recorded as 5.2. Besides, the values for the half-life in data set [3], in data set [4] and in data set [5] were 5 min, 0.125 days and 10.2 min, respectively.
For the compound `COc1ccnc(C[S+]([O-])c2nc3cc4c(cc3[nH]2)OC(F)(F)O4)c1C` (stereo unspecified), in data set [1], the half-inhibitory concentration (IC50) is 1000 nM. For the same compound, in [2], the “-Log IC50” value was found to be 4.6. Moreover, the half-life was 10 min in [3] and 30 min in data set [5]. Further, the pKa came to 7.93 in data set [6] and 4.73 in [7]. Moreover, the T1/2 result in data set [8] was “Insoluble to measure”.
In data set [1], `COc1ccnc(C[S+]([O-])c2nc3cc(OC(F)(F)C(F)F)ccc3[nH]2)c1C` (stereo unspecified) had a concentration for half-maximal inhibition (IC50) of 398 nM. Moreover, the “-Log IC50” value in data set [2] is listed as 5.5. Moreover, the half-life is 5 min in [3] and 18 min in data set [5]. Further, the T1/2 result in [8] is “Insoluble to measure”.
In data set [1], `COc1ccnc(C[S+]([O-])c2nc3cc(OC(F)(F)C(F)F)ccc3[nH]2)c1OC` (stereo unspecified) showed an IC50 of 5010 nM. In addition, the “-Log IC50” value in data set [2] is listed as 3.8. Moreover, the half-life in data set [3] was 18 min; in [4] it was 6.67 days; in data set [5], 216 min. Also, the figures for the pKa in [6] and in [7] were 8.08 and 3.86, respectively.
For `COc1cnc(C[S+]([O-])c2nc3cc4c(cc3[nH]2)OC(F)(F)O4)c(C)c1OC` (stereo unspecified), the IC50 in data set [1] is 15800 nM. For the same compound, the “-Log IC50” value in [2] is given as under 3. For the same compound, the T1/2 entry in data set [8], in data set [9] and in [10] was “Insoluble to measure” each time.
As for `COc1cc2[nH]c([S+]([O-])Cc3nccc(OC)c3OC)nc2cc1OC(F)F` (stereo unspecified), half-maximal inhibition in [1] (IC50) was put at 3980 nM. For the same compound, the “-Log IC50” value in data set [2] is on record as 3.6. Further, the half-life is 15 min in data set [3], 33.3 days in [4] and 126 min in [5].
In turn, `COc1cnc(C[S+]([O-])c2nc3cc4c(cc3[nH]2)OC(F)(F)O4)cc1OC` (stereo unspecified) had a concentration for half-maximal inhibition (IC50) in data set [1] of 63100 nM. Also, in [2], the “-Log IC50” value is reported as under 3. Further, the T1/2 entry in data set [8], in [9] and in data set [10] was “Insoluble to measure” throughout.
Consider `COc1cnc(C[S+]([O-])c2nc3cc(OC(F)F)ccc3[nH]2)cc1OC` (stereo unspecified), for which, in data set [1], the concentration for half-maximal inhibition (IC50) is 31600 nM. Further, the “-Log IC50” value in [2] was under 3.5. For the same compound, the values for the half-life in [3], in data set [4] and in [5] were 17 min, over 8.33 days and 126 min, respectively. In addition, the pKa in [6] worked out at 8.03; in data set [7] it was 3.75.
Compound `COc1ccnc(C[S+]([O-])c2nc3cc4c(cc3[nH]2)OC(F)(F)O4)c1OC` (stereo unspecified) had an IC50 in [1] of 2510 nM. Moreover, in data set [2], the “-Log IC50” value stood at 3.6. The half-life is 38 min in [3], over 8.33 days in [4] and 360 min in data set [5]. The pKa in data set [6] was 7.97; in [7], 3.84.
For the compound `COc1ccnc(C[S+]([O-])c2nc3cc(F)c(OC(F)F)cc3[nH]2)c1OC` (stereo unspecified), the IC50 in data set [1] is 7940 nM. Moreover, the “-Log IC50” value in [2] turned out to be 3.4. The half-life in data set [3] was 26 min; in data set [4] it was 6.25 days; in data set [5], 498 min. In addition, the pKa amounted to 7.76 in [6] and 3.76 in data set [7].
Regarding `COc1ccnc(C[S+]([O-])c2nc3cc(OCC(F)(F)F)ccc3[nH]2)c1C` (stereo unspecified), in data set [1], the IC50 is 794 nM. For the same compound, the “-Log IC50” value in data set [2] is recorded as 5.4. In addition, the half-life was 5 min in data set [3], 0.208 days in [4] and 9 min in data set [5]. The pKa was determined as 8.51 in data set [6] and 4.97 in data set [7].
Consider `COc1c(C)cnc(C[S+]([O-])c2nc3cc(OC(F)F)ccc3[nH]2)c1C` (stereo unspecified), for which, in data set [1], the IC50 was 501 nM. In data set [2], the “-Log IC50” value is given as 4.4. The half-life is 12 min in data set [3], 0.625 days in data set [4] and 114 min in data set [5]. In addition, the figures for the pKa in data set [6] and in data set [7] were 8.23 and 4.16, respectively.
Turning to `COc1ccnc(C[S+]([O-])c2nc3cc4c(cc3[nH]2)OC(F)(F)O4)c1` (stereo unspecified), in data set [1], the IC50 is 2510 nM. This compound showed a -Log IC50 in [2] of under 3.5. In addition, the figures for the half-life in data set [3] and in data set [5] were 20 min and 84 min, respectively. Further, the pKa in data set [6] was determined as 7.92; in [7], 4.29. For the same compound, the T1/2 entry in data set [8] is listed as “Insoluble to measure”.
Take `COc1cnc(C[S+]([O-])c2nc3cc(OCC(F)(F)F)ccc3[nH]2)c(C)c1OC` (stereo unspecified): the 50% inhibitory concentration (IC50) in data set [1] was 2510 nM. Further, the “-Log IC50” value in [2] is recorded as 4.3. Further, the half-life in [3] is 10 min; in [4], 5.42 days; in data set [5], 198 min. Moreover, the pKa in data set [6] came to 8.61; in data set [7], 3.72.
Turning to `Cc1c(OCC(F)(F)F)ccnc1C[S+]([O-])c1nc2ccccc2[nH]1` (stereo unspecified) [LANSOPRAZOLE], the “-Log IC50” value in [2] worked out at 4.4. The half-life in [3] is 4 min; in data set [4], 1.67 days; in data set [5], 66 min. The figures for the pKa in data set [6] and in data set [7] were 8.78 and 4.01, respectively.
With `COc1ccc2[nH]c([S+]([O-])Cc3ncc(C)c(OC)c3C)nc2c1` (stereo unspecified) [OMEPRAZOLE], the “-Log IC50” value in data set [2] was 4.5. Besides, the half-life in [3] is 4 min; in [4], 3.33 days; in [5] it was 60 min. The pKa in data set [6] stood at 8.98; in data set [7], 4.13.
Regarding `COc1ccnc(C[S+]([O-])c2nc3cc(OC(F)F)ccc3[nH]2)c1OC` (stereo unspecified) [PANTOPRAZOLE], the “-Log IC50” value in data set [2] was 3.7. For the same compound, the half-life in data set [3] is 9 min; in [4], 5.42 days; in data set [5] it was 180 min. Moreover, the pKa amounted to 8.19 in data set [6] and 3.92 in data set [7].
